# Screening results from PubChem.
# Compounds with a hit are over-represented: about 2.2% of the library has one in this group of screens.
# PPC-1+TRAIL kill = compounds killing PPC-1 cancer cells with TRAIL present, primary screen, TRAIL potentiator project, ATPLite luminescence, uHTS | PPC-1 cells + TRAIL, ATPLite viability luminescence | 0.41% of 220,000 active | cell killing (% activity), % at 4 µM or 5 µM;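 active means cell killing above 50% in the first pass at 4 µM, then a duplicate retest at 5 µM averaging 50% or more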;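 further: plate controls were cells with TRAIL plus DMSO for no effect and medium-only wells lacking cells for full effect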
# FLuc stim CS = FLuc activators, initial screening, artefact control for FLuc-dependent activation tests, biochemical, ATPlite luminescence; Luciferin 4-monooxygenase (Photinus pyralis), P08659; ATPlite luciferase biochemical, 10 min; 0 = ATP-free wells, 1 = DMSO control; activation factor at 10 µM; 200,000 tested, under 10 active;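 active means luciferase activation factor, scaled between plate controls, of at least 2 with compound at 10 µM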
#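 Assay system: Luciferase/luciferin detection reagent, cell-free biochemical luciferase assay / Also added: ATP substrate / Schedule: 10 min at ambient temperature / Measured by: luminescence measurement of luciferase light output / Benchmarks: low control with PBS replacing ATP, high control enzyme plus ATP without compound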
# Wee1 stabilizer = Wee1 degradation inhibitors, primary screen, cell-based, HeLa, Wee1K328M-luciferase, luminescence; HeLa Luc-Wee1K328M stability; 100% = proteasome inhibitor MG132 effect; reporter increase, % at 5 µM; 1.2% of 220,000 active; AID 1321, 2008;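 active means activation above the mean of all tested compounds plus 3 SD, set per screening run, cut at about 8.8% in these data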;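 further: cells exposed to compound for 20 h before luminescence read; 0% = DMSO alone and 100% = MG132 at 30 µM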
# Target sequence (P30291 whole entry K328M): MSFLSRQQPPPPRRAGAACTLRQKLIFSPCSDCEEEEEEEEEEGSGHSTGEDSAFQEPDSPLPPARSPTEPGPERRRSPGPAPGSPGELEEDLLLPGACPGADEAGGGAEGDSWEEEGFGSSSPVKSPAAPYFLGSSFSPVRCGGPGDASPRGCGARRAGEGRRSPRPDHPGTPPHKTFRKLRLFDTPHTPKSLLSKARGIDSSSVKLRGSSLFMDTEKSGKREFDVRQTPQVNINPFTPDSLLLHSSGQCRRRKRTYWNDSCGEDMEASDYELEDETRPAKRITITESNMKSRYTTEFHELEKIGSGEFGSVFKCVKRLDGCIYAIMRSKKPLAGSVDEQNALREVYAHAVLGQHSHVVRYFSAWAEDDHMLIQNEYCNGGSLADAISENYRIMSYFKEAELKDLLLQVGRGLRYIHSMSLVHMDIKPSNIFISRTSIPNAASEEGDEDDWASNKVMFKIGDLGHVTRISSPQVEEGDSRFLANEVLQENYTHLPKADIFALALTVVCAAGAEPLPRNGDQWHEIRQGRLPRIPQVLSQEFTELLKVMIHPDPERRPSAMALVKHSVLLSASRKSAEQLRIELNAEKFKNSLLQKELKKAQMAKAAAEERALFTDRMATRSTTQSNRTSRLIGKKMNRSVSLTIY
# PKD1 kinase inh = inhibitors of human PKD1 kinase, biochemical, fluorescence polarization; Serine/threonine-protein kinase D1 (Homo sapiens), Q15139; PKD1 kinase fluorescence polarization assay; inhibition, % (test concentration not listed); 0.056% of 200,000 active; AID 797, 2007; in the data active means inhibition above about 50%
# TRAIL sens C8 = viability loss with TRAIL in NB7+C8 cells, primary screen, TRAIL sensitizer project, cell-based, ATPlite luminescence. inhibition (viability loss, TRAIL sensitization), % at 10 µM. 1% of 360,000 active. AID 624354, 2012;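 active means compounds causing at least 50% loss of cell viability in the single-dose screen, relative to plate controls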
# FLuc inh counter = firefly luciferase enzyme inhibitors, primary screen, artefact control for luciferase-based inhibitor screens, biochemical, luminescence, ATPLite; Luciferin 4-monooxygenase (Photinus pyralis), P08659; 10 min; inhibition, % at 10 µM; 1.5% of 200,000 active; AID 1006, 2008;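 active means inhibition above about 50% when tested at 10 µM, limit read from the data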
# An asterisk follows results filed as active; . = no result shown.
SMILES,PPC-1+TRAIL kill,FLuc stim CS,Wee1 stabilizer,PKD1 kinase inh,TRAIL sens C8,FLuc inh counter
Cc1cccc2sc(N(CCCN(C)C)C(=O)c3cc4ccccc4oc3=O)nc12,5,1.1,2,-10,2,-7
CCN(C(=O)C(C)Sc1ccc(S(=O)(=O)N2CCOCC2)cn1)c1ccccc1 (configuration not stated),.,.,.,.,5,.
COc1ccc(Nc2oc(-c3ccc(F)cc3)nc2C#N)cc1,9,.,9.3*,.,20,.
C/C=C(/C)C(=O)OC1CC(C)(C)C[C@H]2C3=CC[C@@H]4[C@@]5(C)CCC(O[C@@H]6O[C@@H](C(=O)O)[C@@H](O)C(O[C@@H]7OC[C@H](O)[C@@H](O)[C@@H]7O[C@@H]7OC(CO)C(O)[C@@H](O)[C@@H]7O)C6O[C@@H]6OC(CO)C(O)C(O)C6O)[C@@](C)(CO)[C@@H]5CC[C@]4(C)[C@]3(C)CC(O)[C@@]12CO (some centres not stated),.,.,.,.,-3,.
Cc1ccc(-c2nc(NC(=O)CSc3ccc4ccccc4n3)ns2)cc1,-10,1,1,-4,-5,-2
CC(=O)Oc1ccc2c(=O)c(-c3nc4ccccc4s3)coc2c1,37,0.2,9.1*,8,69*,80*
CCCCCCCCOC(=O)c1cc([N+](=O)[O-])c(Sc2ncnc3nc[nH]c23)c([N+](=O)[O-])c1,.,.,.,.,67*,.
COc1ccc(-n2c(C)cc(/C=C3\C(=O)NN(c4ccccc4)C3=O)c2C)cc1,28,0.4,0,12,12,55*
CCN(CC)c1ccc(NC(=O)c2ccccc2F)cc1,22,0.5,9.2*,-3,31,47
Cc1cc(C)cc(C(=O)O/N=C(\N)c2ccc(Br)cc2)c1,0,1,5,-7,90*,-1
CCOc1ccc2nc(NC(=O)CN3CCC(n4nnc5cc(C(F)(F)F)ccc54)CC3)sc2c1,13,1,1,-12,56*,4
CCOC(=O)COc1cc(-n2c(=S)[nH]c3ccccc3c2=O)c(Cl)cc1Cl,4,1.1,0,-2,-2,-8
CNC(=O)COC(=O)c1ccc(Cl)c(S(=O)(=O)N2CCCC2)c1,2,1,10*,-4,-1,0
CC1(C(=O)NCc2ccccc2Br)CCN1Cc1ccc(-c2ccccc2)o1 (configuration not stated),.,.,.,.,-2,.
CNc1ccccc1C(=O)OCC(=O)N(CCOC)c1c(N)n(CC(C)C)c(=O)[nH]c1=O,.,.,.,.,-7,.
O=S(=O)(c1ccccc1)N1CCN(CC2CC3C=CC2C3)CC1 (configuration not stated),13,1.1,2,7,-2,-7
Cc1cccc(N/C=C/C(=O)c2ccc(Cl)cc2)c1,.,.,.,.,33,.
CC(=O)C1=C(O)C(=O)N(C)C1c1ccccc1[N+](=O)[O-] (configuration not stated),15,.,-2,.,8,.
COc1cc(/C=N/Nc2nc3ccccc3o2)cc(OC)c1O,-3,0.9,2,-1,7,13
CCOC(=O)c1cnc2ccc(C(=O)OC)cc2c1Nc1cccc(C(=O)O)c1,8,1,4,3,-6,-3
COC(=O)c1cccc(NC(=O)/C=C/c2ccc3c(c2)OCO3)c1,48,0.3,1,17,85*,69*
O=C(c1cc2nc(-c3ccccc3)cc(C(F)(F)F)n2n1)N1CCCC1,.,.,.,.,15,.
O=C(NOCc1ccccc1)c1ccc(Cl)cc1,.,.,.,.,51*,.
CC(=O)Nc1ccccc1NC(=O)C/C(C)=N/NC(=O)c1ccncc1,12,1,9.3*,-3,1,-4
CCCc1ccc(-c2ccc(/C=C/C(=O)O)cc2)nc1,56*,0.1,-4,-8,85*,86*
SMILES,PPC-1+TRAIL kill,FLuc stim CS,Wee1 stabilizer,PKD1 kinase inh,TRAIL sens C8,FLuc inh counter
CCCNC(=O)C1(C)CCCN(C(=O)c2cc(F)ccc2C)C1 (configuration not stated),.,.,.,.,-3,.
CC(=O)c1cccc(NC(=O)Cn2nc(-c3ccccc3Cl)ccc2=O)c1,0,1.1,11*,-1,13,-6
Cc1cc(C)c2sc(N(CCCN(C)C)C(=O)c3ccc(S(=O)(=O)N(C)Cc4ccccc4)cc3)nc2c1,.,.,.,.,47,.
COc1ccc(/C=N/n2c(N)nc3ccccc32)cc1OC,34,0.4,5,11,12,60*
CSc1nnc(NC(=O)c2nc(S(=O)(=O)Cc3ccccc3)ncc2Cl)s1,.,.,.,.,82*,.
Cc1ccc(-c2cc(C(=O)N3CCOCC3)c3ccccc3n2)o1,.,.,.,.,24,.
COC(=O)c1c(-c2ccccc2)csc1NC1=NS(=O)(=O)c2ccccc21,40,0.3,2,-9,73*,65*
COc1ccc(C(=O)NCc2cn3cccc(C)c3n2)cc1OC,33,1.1,-1,-8,60*,-6
O=C1C(Cl)=C(N2CCCC2)C(=O)N1c1ccccc1F,.,.,.,.,-6,.
O=[N+]([O-])c1ccc(N2CCN(C(=S)Nc3ccc(F)cc3)CC2)cc1,17,1.1,1,-1,1,-11
Cc1ccc(N(CCC#N)C(=O)CCl)cc1C,3,1,-2,-1,87*,-2
Cc1nc(NCC2CCCO2)nc2c1C(=O)CC(C)C2 (configuration not stated),-12,1.1,2,-2,52*,-6
CNC[C@H](Cc1ccccc1)NC[C@@H](Cc1cccc2ccccc12)NCCc1ccc(C)cc1,.,.,.,.,95*,.
COc1ccc(-c2nnc(-c3ccc(N)cc3)o2)cc1,-6,0.3,2,-8,29,68*
Cc1cc(C(=O)CSc2nc3ccccc3[nH]2)c(C)n1CC1CCCO1 (configuration not stated),7,0.5,2,2,76*,48
CCCN1CCN(S(=O)(=O)c2ccc(-n3cnnn3)cc2)CC1,.,.,.,.,-16,.
CC1CC(=O)c2c(cc3c(-c4c(O)cc(O)c5c(O)c6c(cc45)OC(C)CC6=O)c(O)cc(O)c3c2O)O1 (configuration not stated),14,1,3,25,88*,-2
COc1ccc(-c2nnn(Cc3ccccc3)n2)cc1,.,.,.,.,-9,.
Cc1ccc(C2=NC(=O)/C(=C/c3cc(O)c(O)c(Br)c3)S2)cc1,14,0.5,3,-2,19,50*
COc1ccc(NC(=O)CN2CCC(C(=O)c3ccc(F)cc3)CC2)c(OC)c1,.,.,.,.,6,.
COc1ccccc1N/C=C/c1onc(C)c1[N+](=O)[O-],33,0.4,4,-9,47,59*
COc1ccc(CCNC(=O)c2cc(-c3ccccc3)c(N3CCOCC3)s2)cc1OC,.,.,.,.,1,.
Cc1ccc(C(=O)NC(O)C(Cl)Cl)cc1 (configuration not stated),-4,1.1,3,-1,-3,-5
Nc1ccc2c(c1)C/C(=C/c1ccco1)C2=O,4,0.1,4,3,41,87*
S=C1NCN(CCc2ccccc2)CN1Cc1ccccc1,13,.,9.6*,.,-4,.
CCN(CC)S(=O)(=O)c1ccc2nc(NC(=O)c3ccco3)sc2c1,4,0.9,9.6*,-1,8,9
CC(C)C(=O)O/N=C(\N)c1ccccn1,20,1.1,2,2,-5,-6
COCc1c(C(=O)OC)nnn1-c1ccccc1,4,1.1,0,-5,-1,-6
